These results are taken from ChEMBL document CHEMBL3608232, “Exploring the Existing Drug Space for Novel pTyr Mimetic and SHP2 Inhibitors” (ACS Med Chem Lett, 2015).

The target of test [1] is T1, Tyrosine-protein phosphatase non-receptor type 9 (Homo sapiens, UniProt P43378).
T1 sequence (P43378 whole entry): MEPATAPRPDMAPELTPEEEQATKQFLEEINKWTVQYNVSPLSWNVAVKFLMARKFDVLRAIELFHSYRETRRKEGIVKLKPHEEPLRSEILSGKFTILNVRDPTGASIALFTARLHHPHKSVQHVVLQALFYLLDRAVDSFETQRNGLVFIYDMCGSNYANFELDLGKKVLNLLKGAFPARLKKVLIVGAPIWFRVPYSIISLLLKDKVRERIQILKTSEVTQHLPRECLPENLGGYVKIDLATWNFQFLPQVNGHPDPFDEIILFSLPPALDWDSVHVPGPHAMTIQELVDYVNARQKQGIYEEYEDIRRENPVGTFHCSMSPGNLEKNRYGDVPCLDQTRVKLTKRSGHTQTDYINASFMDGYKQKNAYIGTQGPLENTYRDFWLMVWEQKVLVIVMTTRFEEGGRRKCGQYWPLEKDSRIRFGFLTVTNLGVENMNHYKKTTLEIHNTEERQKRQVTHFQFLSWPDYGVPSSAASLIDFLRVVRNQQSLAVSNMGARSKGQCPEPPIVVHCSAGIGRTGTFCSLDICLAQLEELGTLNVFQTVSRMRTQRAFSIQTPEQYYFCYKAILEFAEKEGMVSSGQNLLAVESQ
Kind of test: Inhibition of phosphatase activity of human Meg2 using pNPP as a substrate after 10 mins by spectrophotometer analysis.

Test [2] concerns the target T2, Tyrosine-protein phosphatase non-receptor type 11 (Homo sapiens, UniProt Q06124).
T2 sequence (Q06124 whole entry): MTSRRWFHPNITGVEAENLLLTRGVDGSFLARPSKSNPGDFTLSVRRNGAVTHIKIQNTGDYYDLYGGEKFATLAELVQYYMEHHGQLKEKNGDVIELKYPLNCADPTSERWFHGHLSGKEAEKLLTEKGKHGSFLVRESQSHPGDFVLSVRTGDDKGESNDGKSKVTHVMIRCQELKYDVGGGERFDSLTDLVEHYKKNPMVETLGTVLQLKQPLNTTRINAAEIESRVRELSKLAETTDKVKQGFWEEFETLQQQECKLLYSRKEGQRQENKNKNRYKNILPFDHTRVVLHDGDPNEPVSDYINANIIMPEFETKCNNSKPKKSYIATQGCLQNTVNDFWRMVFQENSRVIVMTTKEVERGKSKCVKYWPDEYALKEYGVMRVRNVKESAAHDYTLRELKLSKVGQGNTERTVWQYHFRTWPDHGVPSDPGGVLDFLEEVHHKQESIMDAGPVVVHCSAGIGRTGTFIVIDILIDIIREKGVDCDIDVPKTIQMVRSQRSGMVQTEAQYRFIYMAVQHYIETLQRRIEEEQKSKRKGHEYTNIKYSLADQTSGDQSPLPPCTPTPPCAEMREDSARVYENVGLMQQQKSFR
Kind of test: Competitive inhibition of phosphatase activity of SHP2 (unknown origin) using pNPP as a substrate Lineweaver-Burk plot analysis. An outline of the steps: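 SHP2-catalysed hydrolysis of para-nitrophenyl phosphate measured with inhibitor at 0, 0.25, 0.5 and 0.75 μM. Inhibition mode assigned from a Lineweaver–Burk (double-reciprocal) plot.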

Another test has as its system SK-BR-3. Kind of test: Growth inhibition of human SKBR3 cells expressing ErbB2 in 3D matrigel after 5 days. It is filed as functional, cell-based.
In test [3] the target is T3, Low molecular weight phosphotyrosine protein phosphatase (Homo sapiens, UniProt P24666).
T3 sequence (P24666 whole entry): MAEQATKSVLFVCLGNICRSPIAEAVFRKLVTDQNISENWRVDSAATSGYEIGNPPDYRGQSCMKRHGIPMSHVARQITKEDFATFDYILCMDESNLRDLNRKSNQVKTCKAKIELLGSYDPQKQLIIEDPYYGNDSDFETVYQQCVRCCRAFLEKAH
Kind of test: Inhibition of phosphatase activity of human LMWPTP using pNPP as a substrate after 10 mins by spectrophotometer analysis.

Test [4] deals with T4, Tyrosine-protein phosphatase non-receptor type 11 (Homo sapiens) (UniProt Q06124).
T4 sequence (whole entry): T2 sequence (Q06124 whole entry)
Put plainly: Inhibition of SHP2 in human NCI-H1975 cells assessed as reduction of EGF-induced ERK1/2 activation at 40 uM after 60 mins relative to control. It is filed as cell-based. The method in brief: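 H1975 cells were stimulated with EGF and ERK1/2 and paxillin phosphorylation was assessed by immunoblot. Band intensities were quantified, and pERK1/2/total ERK1/2 or pPaxillin(Y118)/total paxillin ratios were normalized to the reference. Blots are representative of at least two independent experiments, with quantified values given as mean ± SD.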

Test [5] addresses Receptor-type tyrosine-protein phosphatase F (Homo sapiens, UniProt P10586). Put plainly: Inhibition of phosphatase activity of human LAR using pNPP as a substrate after 10 mins by spectrophotometer analysis.
The target in test [6] is T4, Tyrosine-protein phosphatase non-receptor type 11 (Homo sapiens). Put plainly: Inhibition of SHP2 in human NCI-H1975 cells assessed as increase in EGF-induced paxillin phosphorylation at Y118 at 40 uM after 60 mins relative to control.

Receptor-type tyrosine-protein phosphatase F, sequence (P10586 whole entry): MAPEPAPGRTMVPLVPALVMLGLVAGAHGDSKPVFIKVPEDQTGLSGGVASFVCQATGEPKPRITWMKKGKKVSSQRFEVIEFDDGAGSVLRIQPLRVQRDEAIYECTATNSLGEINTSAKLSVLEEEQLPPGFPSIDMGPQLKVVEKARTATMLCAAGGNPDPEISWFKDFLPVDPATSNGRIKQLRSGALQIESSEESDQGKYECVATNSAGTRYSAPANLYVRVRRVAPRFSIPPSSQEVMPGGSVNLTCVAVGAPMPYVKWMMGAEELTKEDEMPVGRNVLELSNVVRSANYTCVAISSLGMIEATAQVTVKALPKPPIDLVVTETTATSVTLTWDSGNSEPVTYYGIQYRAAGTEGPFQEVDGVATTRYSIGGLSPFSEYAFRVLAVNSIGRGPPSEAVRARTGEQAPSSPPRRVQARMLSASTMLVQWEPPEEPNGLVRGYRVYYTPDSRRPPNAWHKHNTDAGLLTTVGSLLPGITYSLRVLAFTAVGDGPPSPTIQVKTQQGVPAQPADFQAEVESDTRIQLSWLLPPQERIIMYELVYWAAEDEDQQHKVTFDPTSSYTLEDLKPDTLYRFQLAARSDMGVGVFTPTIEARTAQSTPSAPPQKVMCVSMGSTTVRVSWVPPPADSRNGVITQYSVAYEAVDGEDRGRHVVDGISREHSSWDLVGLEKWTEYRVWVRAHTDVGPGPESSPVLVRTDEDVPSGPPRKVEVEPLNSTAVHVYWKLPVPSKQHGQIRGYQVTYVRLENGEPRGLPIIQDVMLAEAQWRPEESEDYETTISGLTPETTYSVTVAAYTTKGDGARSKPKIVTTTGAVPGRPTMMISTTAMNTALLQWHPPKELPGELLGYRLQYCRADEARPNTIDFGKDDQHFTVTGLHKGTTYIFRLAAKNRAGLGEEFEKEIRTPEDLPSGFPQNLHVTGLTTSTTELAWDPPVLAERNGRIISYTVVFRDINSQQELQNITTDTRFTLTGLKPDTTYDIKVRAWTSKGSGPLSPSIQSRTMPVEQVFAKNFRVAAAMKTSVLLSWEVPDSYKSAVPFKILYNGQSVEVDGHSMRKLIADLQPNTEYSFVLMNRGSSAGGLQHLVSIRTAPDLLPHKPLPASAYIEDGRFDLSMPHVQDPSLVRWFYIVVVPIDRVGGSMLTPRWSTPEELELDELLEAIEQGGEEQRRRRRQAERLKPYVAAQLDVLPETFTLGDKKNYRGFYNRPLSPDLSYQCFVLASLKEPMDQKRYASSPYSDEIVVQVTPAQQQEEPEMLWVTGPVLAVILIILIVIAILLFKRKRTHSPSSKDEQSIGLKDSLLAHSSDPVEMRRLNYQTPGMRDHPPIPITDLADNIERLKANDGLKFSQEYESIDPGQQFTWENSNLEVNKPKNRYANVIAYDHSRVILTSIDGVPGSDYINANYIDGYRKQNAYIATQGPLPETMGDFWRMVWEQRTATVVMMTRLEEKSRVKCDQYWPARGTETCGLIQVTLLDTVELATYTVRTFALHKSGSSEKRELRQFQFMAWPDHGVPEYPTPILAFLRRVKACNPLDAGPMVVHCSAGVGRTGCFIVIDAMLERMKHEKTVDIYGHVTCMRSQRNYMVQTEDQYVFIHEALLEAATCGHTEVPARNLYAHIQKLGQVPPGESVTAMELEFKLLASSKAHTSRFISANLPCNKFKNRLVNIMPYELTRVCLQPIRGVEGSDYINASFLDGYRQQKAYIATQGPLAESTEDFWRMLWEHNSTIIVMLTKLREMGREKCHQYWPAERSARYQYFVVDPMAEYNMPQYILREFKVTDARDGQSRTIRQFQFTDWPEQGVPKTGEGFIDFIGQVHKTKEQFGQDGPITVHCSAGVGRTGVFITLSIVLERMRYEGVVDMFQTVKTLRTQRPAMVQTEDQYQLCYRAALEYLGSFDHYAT

As usually defined, the IC50 is the midpoint of a concentration-inhibition curve. One may read the Ki as a dissociation constant, usually derived from enzyme kinetics or from competition with a known ligand. A low value points to a stronger hold on the target. On to `O=C(Nc1ccc(I)cc1)C(=O)Nc1ccc(NC(=O)C(c2ccccc2)S(=O)(=O)O)cc1` (stereo not given), for which the IC50 in test [1], in test [3] and in test [5] was above 50 µM in each case. The Ki in test [2] is 0.51 µM. The “growth inhibition (GI)” value with SK-BR-3 was “Dose-dependent effect”. Further, the fold change (FC) was found to be 0.6 in test [4] and 1.3 in test [6].

Consider `O=C(Nc1ccc(NC(=O)C(c2ccccc2)S(=O)(=O)O)cc1)C(=O)Nc1ccc(-c2ccccc2)cc1` (stereo not given), for which the IC50 in test [1], in test [3] and in test [5] was above 50 µM in each case.
